Active and inactive are the calls of the source. No cut-off for these calls is given here.

From ChEMBL document CHEMBL1137638, “TEM-158 (CMT-9), a new member of the CMT-type extended-spectrum beta-lactamases” (Antimicrob Agents Chemother, 2007) come the findings set out here.

Assay [1] concerns Escherichia coli. The experiment in a line: Antibacterial activity against Escherichia coli BER1 producing beta-lactamase TEM-158. It is filed as functional, organism-based.
In assay [2] the test system is Escherichia coli. Description: Activity of Escherichia coli DH5alpha beta-lactamase TEM-12 by microacidimetric method. A digest of the protocol: (§1)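 Each beta-lactamase was purified to homogeneity. Kinetic constants (kcat, Km) for beta-lactam substrates, including penicillins, were determined by computerized microacidimetry.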
For assay [3], the system named is Escherichia coli. Description: Ratio of Kcat/Km for Escherichia coli DH5alpha beta-lactamase TEM-12 to Kcat/Km for Escherichia coli DH5alpha beta-lactamase TEM-158. A digest of the protocol: as §1
In assay [4] the test system is Escherichia coli. The experiment in a line: Ratio of Kcat to Km for Escherichia coli DH5alpha beta-lactamase TEM-12. Further details: unit not given here. A digest of the protocol: as §1
Assay [5] deals with Escherichia coli. Description: Activity of Escherichia coli CF0042 beta-lactamase TEM-35 by microacidimetric method. A digest of the protocol:
as §1

Assay [6] concerns Escherichia coli. The experiment in a line: Antibacterial activity against Escherichia coli BER1 producing TEM-158 by microdilution method. In kind it is functional, organism-based.
The test system of assay [7] is Escherichia coli. Description: Ratio of Kcat to Km for Escherichia coli CF0042 beta-lactamase TEM-35. On the set-up: unit not given here. Summed up:
as §1

The subject of assay [8] is Escherichia coli. Description: Ratio of Kcat/Km for Escherichia coli DH5alpha beta-lactamase TEM-1 to Kcat/Km for Escherichia coli DH5alpha beta-lactamase TEM-158. Summed up: as §1
For assay [9], the system named is Escherichia coli. Description: Ratio of Kcat/Km for Escherichia coli DH5alpha beta-lactamase TEM-35 to Kcat/Km for Escherichia coli DH5alpha beta-lactamase TEM-158. A digest of the protocol: as §1
The test system of assay [10] is Escherichia coli str. K-12 substr. DH10B.

As to `CO/N=C(\C(=O)N[C@@H]1C(=O)N2C(C(=O)O)=C(COC(C)=O)CS[C@H]12)c1csc(N)n1`, the outcome in the assay with Escherichia coli [1] and in the assay with Escherichia coli [6] was inactive. Moreover, the Km in the assay with Escherichia coli [2] turned out to be 320 µM. The kcat was 10.6 s⁻¹ in the assay on Escherichia coli [2] and below 0.1 s⁻¹ with Escherichia coli [5]. Also, in the assay with Escherichia coli [3], the Ratio amounted to 4. In the assay with Escherichia coli [4], the kcat/Km was found to be 0.03.

With `CC1(C)S[C@@H]2[C@H](NC(=O)[C@H](N)c3ccc(O)cc3)C(=O)N2[C@H]1C(=O)O`, the result in the assay on Escherichia coli [1] and in the assay on Escherichia coli [6] was inactive. Further, the kcat/Km was determined as 8.5 with Escherichia coli [7] and 8 with Escherichia coli [4]. The figures for the Ratio in the assay on Escherichia coli [8], in the assay on Escherichia coli [3] and with Escherichia coli [9] were 8, 4 and 8, respectively. Moreover, the Km with Escherichia coli [2] came to 7.5 µM; in the assay with Escherichia coli [5] it was 245 µM. Further, the kcat with Escherichia coli [2] stood at 60 s⁻¹; in the assay with Escherichia coli [5] it was 900 s⁻¹.

Turning to `CO[C@@]1(NC(=O)Cc2cccs2)C(=O)N2C(C(=O)O)=C(COC(N)=O)CS[C@@H]21`, the outcome in the assay with Escherichia coli [1] and with Escherichia coli [6] was inactive. The Ratio with Escherichia coli [3] is 4.

As for `C[C@@H](O)[C@H]1C(=O)N2C(C(=O)O)=C(SCCNC=N)C[C@H]12`, the result in the assay with Escherichia coli [1] and in the assay on Escherichia coli [6] was inactive. Moreover, in the assay on Escherichia coli [3], the Ratio is 4.

In the case of `C[C@H]1[C@H](NC(=O)/C(=N\OC(C)(C)C(=O)O)c2csc(N)n2)C(=O)N1S(=O)(=O)O`, the result in the assay on Escherichia coli [1] and with Escherichia coli [6] was inactive. For the same compound, the Km in the assay on Escherichia coli [2] turned out to be 247 µM. For the same compound, the kcat was 2 s⁻¹ in the assay on Escherichia coli [2] and below 0.1 s⁻¹ in the assay with Escherichia coli [5]. Also, the Ratio in the assay on Escherichia coli [3] was determined as 4. Also, the kcat/Km in the assay with Escherichia coli [4] was found to be 0.008.

Consider `CO/N=C(\C(=O)N[C@@H]1C(=O)N2C(C(=O)O)=C(COC(N)=O)CS[C@H]12)c1ccco1`, for which the outcome in the assay with Escherichia coli [1] and with Escherichia coli [6] was inactive. The Ratio in the assay on Escherichia coli [3] came out at 4.

For `CC(C)(O/N=C(\C(=O)N[C@@H]1C(=O)N2C(C(=O)[O-])=C(C[n+]3ccccc3)CS[C@H]12)c1csc(N)n1)C(=O)O`, the outcome in the assay on Escherichia coli [1] and in the assay with Escherichia coli [6] was inactive. Further, the Km in the assay with Escherichia coli [2] worked out at 254 µM. For the same compound, the kcat in the assay with Escherichia coli [2] was 11.1 s⁻¹; in assay [10], 16 s⁻¹; with Escherichia coli [5] it was below 0.1 s⁻¹. The Ratio with Escherichia coli [3] worked out at 4. Further, the kcat/Km with Escherichia coli [4] was 0.04.

Turning to `CO/N=C(\C(=O)N[C@@H]1C(=O)N2C(C(=O)[O-])=C(C[N+]3(C)CCCC3)CS[C@H]12)c1csc(N)n1`, the result with Escherichia coli [1] and in the assay with Escherichia coli [6] was inactive. Also, the Ratio with Escherichia coli [3] stood at 4.

For the compound `CC(=O)OCC1=C(C(=O)O)N2C(=O)[C@@H](NC(=O)Cc3cccs3)[C@H]2SC1`, the result in the assay with Escherichia coli [1] and with Escherichia coli [6] was inactive. In addition, the values for the kcat/Km with Escherichia coli [7] and in the assay on Escherichia coli [4] were 0.04 and 0.02, respectively. Further, the Km was determined as 327 µM in the assay with Escherichia coli [2] and 1200 µM with Escherichia coli [5]. The kcat with Escherichia coli [2] is 46 s⁻¹; in the assay with Escherichia coli [5], 52 s⁻¹. In addition, in the assay with Escherichia coli [3], the Ratio worked out at 4.

Turning to `CC1(C)S[C@@H]2[C@H](NC(=O)Cc3ccccc3)C(=O)N2[C@H]1C(=O)O`, the kcat/Km is 7.5 in the assay on Escherichia coli [7] and 11 in the assay on Escherichia coli [4]. Further, the Ratio in the assay on Escherichia coli [8], in the assay on Escherichia coli [3] and in the assay on Escherichia coli [9] was 8 throughout. Also, the Km amounted to 7 µM in the assay with Escherichia coli [2] and 140 µM in the assay on Escherichia coli [5]. Moreover, the kcat in the assay on Escherichia coli [2] stood at 80 s⁻¹; in the assay with Escherichia coli [5], 1050 s⁻¹.

For the compound `CC1(C)S[C@@H]2[C@H](NC(=O)[C@H](C(=O)O)c3ccsc3)C(=O)N2[C@H]1C(=O)O`, the result in the assay with Escherichia coli [1] and in the assay with Escherichia coli [6] was inactive. Also, the kcat/Km in the assay with Escherichia coli [7] is 0.4; in the assay with Escherichia coli [4], 1.6. Besides, the Ratio in the assay on Escherichia coli [8], with Escherichia coli [3] and in the assay on Escherichia coli [9] was 8 each time. The values for the Km in the assay with Escherichia coli [2] and with Escherichia coli [5] were 12 µM and 320 µM, respectively. For the same compound, the catalytic constant (kcat) in the assay with Escherichia coli [2] worked out at 19 s⁻¹; with Escherichia coli [5] it was 125 s⁻¹.

`CCN1CCN(C(=O)N[C@@H](C(=O)N[C@@H]2C(=O)N3[C@@H]2SC(C)(C)[C@@H]3C(=O)O)c2ccccc2)C(=O)C1=O`: the result in the assay with Escherichia coli [1] and with Escherichia coli [6] was inactive. For the same compound, the kcat/Km in the assay on Escherichia coli [7] is 2.9; with Escherichia coli [4], 6. Also, the Ratio in the assay with Escherichia coli [8], in the assay on Escherichia coli [3] and in the assay on Escherichia coli [9] was 8 in each case. The results for the Km in the assay on Escherichia coli [2] and with Escherichia coli [5] were 15 µM and 320 µM, respectively. Moreover, the kcat amounted to 89 s⁻¹ in the assay with Escherichia coli [2] and 945 s⁻¹ in the assay with Escherichia coli [5].
